Where a name gives a salt, the structure may show the parent alone.
What was measured:
[1] = Antioxidant activity assessed as nitric oxide radical scavenging activity at 50 uM incubated in dark for 20 mins relative to control; type: functional
[2] = Cytotoxicity against human HCT116 cells assessed as decrease in cell viability after 48 hrs by MTT assay; type: functional, cell-based; conditions: HCT-116, 48 h
In short: (§1)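 Cells seeded at 2 x 10^3 per well in MEM with 10% FBS and left to attach for 24 h. Exposed 48 h to 5, 10, 20, 50, 100 and 200 µM (printed µM/mL). Controls got medium with 0.2% DMSO. Duplicate treatments. After PBS wash, MTT (stock 1 mg/mL) added for 4 h at 37 °C. Formazan dissolved in DMSO and OD read at 590 nm.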

[3] = Antioxidant activity assessed as DPPH free radical scavenging activity at 20 uM incubated in dark for 20 mins relative to control; type: functional
In short: (§2)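 Compounds dissolved in DMSO and diluted in 100 mM Tris–HCl (pH 7.4). DPPH (0.1 mM in methanol) added with vigorous shaking, then held in the dark at room temperature for 20 min. Absorbance read at 517 nm with DMSO baseline correction. Compound-free control prepared the same way. Run in triplicate.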

[4] = Antioxidant activity assessed as nitric oxide radical scavenging activity at 2 uM incubated in dark for 20 mins relative to control; type: functional
[5] = Antioxidant activity assessed as DPPH free radical scavenging activity at 50 uM incubated in dark for 20 mins relative to control; type: functional; in short: as §2
[6] = Cytotoxicity against human HeLa cells assessed as decrease in cell viability after 48 hrs by MTT assay; type: functional, cell-based; in short: as §1
[7] = Antioxidant activity assessed as DPPH free radical scavenging activity at 10 uM incubated in dark for 20 mins relative to control; type: functional; in short: as §2
[8] = Antioxidant activity assessed as DPPH free radical scavenging activity at 2 uM incubated in dark for 20 mins relative to control; type: functional; in short: as §2
[9] = Antioxidant activity assessed as nitric oxide radical scavenging activity at 10 uM incubated in dark for 20 mins relative to control; type: functional
[10] = Cytotoxicity against human QG56 cells assessed as decrease in cell viability after 48 hrs by MTT assay; type: functional, cell-based; conditions: QG-56, 48 h; in short: as §1
[11] = Antioxidant activity assessed as nitric oxide radical scavenging activity at 20 uM incubated in dark for 20 mins relative to control; type: functional

COc1cc(/C=C/C(=O)C2=C(/C=C/c3ccc(O)c(OC)c3)NC(=S)NC2c2c(Cl)cccc2Cl)ccc1O (stereo not drawn)
Activity [1]: 50%
IC50 [2]: 50 µM
Activity [3]: 43.2%
Activity [4]: 15%
Activity [5]: 50.2%
IC50 [6]: 100 µM
Activity [7]: 29%
Activity [8]: 17.7%
Activity [9]: 20.2%
IC50 [10]: 100 µM
Activity [11]: 33.9%

COc1cc(/C=C/C(=O)C2=C(/C=C/c3ccc(O)c(OC)c3)NC(=S)NC2c2ccccc2)ccc1O (stereo not drawn)
Activity [1]: 50.4%
IC50 [2]: 100 µM
Activity [3]: 38%
Activity [4]: 16.6%
Activity [5]: 48%
IC50 [6]: 25 µM
Activity [7]: 26.5%
Activity [8]: 15.5%
Activity [9]: 22%
IC50 [10]: 100 µM
Activity [11]: 36.6%

COc1cc(/C=C/C(=O)C2=C(/C=C/c3ccc(O)c(OC)c3)NC(=O)NC2c2c(Cl)cccc2Cl)ccc1O (stereo not drawn)
Activity [1]: 44.2%
IC50 [2]: 50 µM
Activity [3]: 31.9%
Activity [4]: 11.2%
Activity [5]: 43.2%
IC50 [6]: 25 µM
Activity [7]: 19.2%
Activity [8]: 11.2%
Activity [9]: 20%
IC50 [10]: 100 µM
Activity [11]: 33%

COc1cc(/C=C/C(=O)C2=C(/C=C/c3ccc(O)c(OC)c3)NC(=O)NC2c2ccc(N(C)C)cc2)ccc1O (stereo not drawn)
Activity [1]: 89.2%
IC50 [2]: 12.5 µM
Activity [3]: 48%
Activity [4]: 28.2%
Activity [5]: 56%
IC50 [6]: 25 µM
Activity [7]: 37.6%
Activity [8]: 17.9%
Activity [9]: 69.9%
IC50 [10]: 12.5 µM
Activity [11]: 82.2%

COc1cc(/C=C/C(=O)C2=C(/C=C/c3ccc(O)c(OC)c3)NC(=O)NC2c2ccc(O)cc2)ccc1O (stereo not drawn)
Activity [1]: 86.2%
IC50 [2]: 100 µM
Activity [3]: 84.6%
Activity [4]: 33.3%
Activity [5]: 90.3%
IC50 [6]: 25 µM
Activity [7]: 75%
Activity [8]: 25%
Activity [9]: 72%
IC50 [10]: 50 µM
Activity [11]: 80.1%

COc1cc(/C=C/C(=O)C2=C(/C=C/c3ccc(O)c(OC)c3)NC(=O)NC2c2ccccc2)ccc1O (stereo not drawn)
Activity [1]: 50.2%
IC50 [2]: 25 µM
Activity [3]: 38.2%
Activity [4]: 10.5%
Activity [5]: 40.2%
IC50 [6]: 100 µM
Activity [7]: 26.4%
Activity [8]: 15.2%
Activity [9]: 20%
IC50 [10]: 50 µM
Activity [11]: 31%

COc1cccc2c1C(=O)c1c(O)c3c(c(O)c1C2=O)C[C@@](O)(C(=O)CO)C[C@@H]3O[C@H]1C[C@H](N)[C@H](O)[C@H](C)O1 [DOXORUBICIN HYDROCHLORIDE]
IC50 [2]: 5 µM
IC50 [6]: 2.5 µM
IC50 [10]: 2.5 µM

COc1cc(/C=C/C(=O)C2=C(/C=C/c3ccc(O)c(OC)c3)NC(=O)NC2c2cccc([N+](=O)[O-])c2)ccc1O (stereo not drawn)
Activity [1]: 48%
IC50 [2]: 50 µM
Activity [3]: 66.3%
Activity [4]: 10.2%
Activity [5]: 71%
IC50 [6]: 100 µM
Activity [7]: 51.2%
Activity [8]: 17%
Activity [9]: 19.9%
IC50 [10]: 25 µM
Activity [11]: 33%

COc1cc(/C=C/C(=O)C2=C(/C=C/c3ccc(O)c(OC)c3)NC(=S)NC2c2ccccc2O)ccc1O (stereo not drawn)
Activity [1]: 88.5%
IC50 [2]: 100 µM
Activity [3]: 72.3%
Activity [4]: 34%
Activity [5]: 86.3%
IC50 [6]: 25 µM
Activity [7]: 60.2%
Activity [8]: 25%
Activity [9]: 70.8%
IC50 [10]: 50 µM
Activity [11]: 79.9%

COc1cc(/C=C/C(=O)C2=C(/C=C/c3ccc(O)c(OC)c3)NC(=O)NC2c2ccccc2O)ccc1O (stereo not drawn)
Activity [1]: 88%
IC50 [2]: 100 µM
Activity [3]: 81%
Activity [4]: 29.9%
Activity [5]: 88.9%
IC50 [6]: 50 µM
Activity [7]: 73.6%
Activity [8]: 33.6%
Activity [9]: 71%
IC50 [10]: 100 µM
Activity [11]: 80.9%

COc1cc(/C=C/C(=O)C2=C(/C=C/c3ccc(O)c(OC)c3)NC(=S)NC2c2ccc(C)cc2)ccc1O (stereo not drawn)
Activity [1]: 41%
IC50 [2]: 50 µM
Activity [3]: 51%
Activity [4]: 10.2%
Activity [5]: 62%
IC50 [6]: 25 µM
Activity [7]: 43.2%
Activity [8]: 15.5%
Activity [9]: 19.9%
IC50 [10]: 12.5 µM
Activity [11]: 30%

COc1cc(/C=C/C(=O)CC(=O)/C=C/c2ccc(O)c(OC)c2)ccc1O [CURCUMIN]
Activity [1]: 59.9%
IC50 [2]: 50 µM
Activity [3]: 42.2%
Activity [4]: 12.2%
Activity [5]: 50.2%
IC50 [6]: 50 µM
Activity [7]: 33.2%
Activity [8]: 6%
Activity [9]: 22.2%
IC50 [10]: 100 µM
Activity [11]: 36.5%

COc1cc(/C=C/C(=O)C2=C(/C=C/c3ccc(O)c(OC)c3)NC(=S)NC2c2ccc(N(C)C)cc2)ccc1O (stereo not drawn)
Activity [1]: 84%
IC50 [2]: 12.5 µM
Activity [3]: 83%
Activity [4]: 32.3%
Activity [5]: 89.5%
IC50 [6]: 12.5 µM
Activity [7]: 72%
Activity [8]: 30.2%
Activity [9]: 59%
IC50 [10]: 25 µM
Activity [11]: 72.1%

COc1cc(/C=C/C(=O)C2=C(/C=C/c3ccc(O)c(OC)c3)NC(=S)NC2c2ccccc2Cl)ccc1O (stereo not drawn)
Activity [1]: 55.6%
IC50 [2]: 100 µM
Activity [3]: 56.6%
Activity [4]: 15.5%
Activity [5]: 60%
IC50 [6]: 50 µM
Activity [7]: 43.2%
Activity [8]: 16.2%
Activity [9]: 21.2%
IC50 [10]: 50 µM
Activity [11]: 39.2%

COc1cc(/C=C/C(=O)C2=C(/C=C/c3ccc(O)c(OC)c3)NC(=O)NC2c2ccccc2Cl)ccc1O (stereo not drawn)
Activity [1]: 56%
IC50 [2]: 50 µM
Activity [3]: 46%
Activity [4]: 16.6%
Activity [5]: 55.5%
IC50 [6]: 100 µM
Activity [7]: 40%
Activity [8]: 20.2%
Activity [9]: 23%
IC50 [10]: 100 µM
Activity [11]: 38.7%

COc1cc(/C=C/C(=O)C2=C(/C=C/c3ccc(O)c(OC)c3)NC(=O)NC2c2ccc(C)cc2)ccc1O (stereo not drawn)
Activity [1]: 52.2%
IC50 [2]: 12.5 µM
Activity [3]: 38.2%
Activity [4]: 15.5%
Activity [5]: 46%
IC50 [6]: 100 µM
Activity [7]: 29.9%
Activity [8]: 17.2%
Activity [9]: 23.9%
IC50 [10]: 100 µM
Activity [11]: 36.3%

Reference: ChEMBL document CHEMBL3856222, “Design, structure activity relationship, cytotoxicity and evaluation of antioxidant activity of curcumin derivatives/analogues” (Eur J Med Chem, 2016)
